According to ChEMBL document CHEMBL3414570, “Small molecule binding sites on the Ras:SOS complex can be exploited for inhibition of Ras activation” (J Med Chem, 2015):
The source made the active and inactive calls. The rule behind the calls is not given here.

Columns and labels:
[1] = Binding affinity to 6His-TEV-SH-HRas(1 to 166) (unknown origin)/6His-TEV-SH-SOS (unknown origin) complex by nuclear magnetic resonance analysis; design: species or system Homo sapiens
Homo sapiens [2] = species on record: Homo sapiens; experiment: Inhibition of Kras:GDP:SOS complex (unknown origin) at 200 uM after 2.5 hrs by HTRF method
Procedure, shortened: (§1)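 Biotin-KRas-GDP plus SOS preincubated with compound (200 μM final during preincubation) 2.5 h ambient; streptavidin-europium in DTT-containing buffer added, 4 h. GST-Raf/anti-GST-XL665 plus GTPγS then added; final 3 nM KRas, 1 µM SOS, 1 μM GTPγS. HTRF read at 60 min; inhibition relative to DMSO (0%) and no-KRas (100%) controls.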

Homo sapiens [3] = species on record: Homo sapiens; experiment: Inhibition of SOS (unknown origin) at 200 uM incubated for 2.5 hrs followed by KRas-GDP addition measured after 4 hrs by HTRF method
Procedure, shortened: as §1, with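 “SOS” for “Biotin-KRas-GDP plus SOS”, “then biotin-KRas-GDP” for “in DTT-containing buffer”, “started exchange;” for “then added;”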

[4] = molecular target: GTPase KRas (Homo sapiens) (UniProt P01116); experiment: Inhibition of biotinylated KRas-GDP (unknown origin) at 200 uM incubated for 2.5 hrs followed by SOS addition measured after 4 hrs by HTRF method
GTPase KRas (Homo sapiens), sequence (P01116 whole entry, looked up): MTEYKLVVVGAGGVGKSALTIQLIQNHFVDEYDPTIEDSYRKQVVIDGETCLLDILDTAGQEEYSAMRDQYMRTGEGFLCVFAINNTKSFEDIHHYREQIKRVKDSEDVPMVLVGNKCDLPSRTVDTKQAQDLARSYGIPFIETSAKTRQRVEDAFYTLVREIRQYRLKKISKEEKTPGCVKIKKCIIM
Procedure, shortened: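 Biotin-KRas-GDP preincubated with compound (200 μM final during preincubation) 2.5 h ambient; streptavidin-europium then SOS added, 4 h equilibration. GST-Raf/anti-GST-XL665 premix plus GTPγS added to start exchange; final 3 nM KRas, 1 µM SOS, 1 μM GTPγS, 10 nM GST-Raf. HTRF read at 60 min (665/615 nm); inhibition relative to DMSO (0%) and no-KRas (100%) controls.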

[5] = molecular target: GTPase KRas (Homo sapiens) (UniProt P01116); experiment: Time dependent inhibition of wild-type KRas (unknown origin) assessed as SOS-mediated MANT-dGDP displacement at 200 uM by microplate reader analysis
Procedure, shortened: (§2)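 KRas (WT, G12V or G12C) preequilibrated 4 h with SOS and MANT-dGDP in HEPES/NaCl/MgCl2/Tween-20 buffer; added to compound (200 μM final). Fluorescence read kinetically (ex 350/em 450 nm) to 85 min; each well referenced to time zero and to DMSO controls.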

[6] = system: GTPase KRas (Homo sapiens), P01116 [G12V]; experiment: Time dependent inhibition of KRas G12V mutant (unknown origin) assessed as SOS-mediated MANT-dGDP displacement at 200 uM by microplate reader analysis; procedure, shortened: as §2
GTPase KRas (Homo sapiens), P01116 [G12V], sequence (P01116 whole entry G12V): as the sequence (P01116 whole entry, looked up) above, with G12V counted along it

[7] = system: GTPase KRas (Homo sapiens), P01116 [G12C]; experiment: Time dependent inhibition of KRas G12C mutant (unknown origin) assessed as SOS-mediated MANT-dGDP displacement at 200 uM by microplate reader analysis; procedure, shortened: as §2
GTPase KRas (Homo sapiens), P01116 [G12C], sequence (P01116 whole entry G12C): as the sequence (P01116 whole entry, looked up) above, with G12C counted along it

Structure (SMILES)	Kd [1]	inhibition (Homo sapiens [2])	inhibition (Homo sapiens [3])	further results
COc1ccc(S(=O)(=O)Nc2nccs2)cc1	6000 µM	–	–	–
CCN1C(=O)C=C(c2cc(Cl)cc(C(N)=O)c2)C1=O	–	40%	inactive	–
O=C1C=CC(=O)N1C1CCS(=O)(=O)C1 (stereo not drawn)	–	40%	inactive	–
OC1(c2ccc(Br)cc2)CCNCC1	1700 µM	–	–	–
CCN1C(=O)C=C(c2cc(C#N)cc(C(=O)O)c2)C1=O	–	inactive	inactive	inhibition [4]: inactive
Nc1ccc(S(=O)(=O)N2CCCCC2=O)cc1	3000 µM	–	–	–
CCN1C(=O)C=C(c2cccc(C(N)=O)c2)C1=O	–	inactive	inactive	inhibition [4]: inactive; inhibition [5]: Active; inhibition [6]: Active; inhibition [7]: Active
CCN1C(=O)C=C(c2cccc(CN)c2)C1=O	–	inactive	inactive	inhibition [4]: inactive
CSc1nc(-c2c(C)cccc2C)nc(N2CCNCC2)n1	1600 µM	–	–	–
Nc1ccc(S(=O)(=O)NC(=O)C2CC2)cc1	6000 µM	–	–	–
Brc1ccc(CN2CCCC2)cc1	1300 µM	–	–	–
Brc1ccc2cc[nH]c2c1	6000 µM	–	–	–
